We go through eleven compounds from ChEMBL document CHEMBL1127825, “Synthesis and in vitro evaluation of 9-anilino-3,6-diaminoacridines active against a multidrug-resistant strain of the malaria parasite Plasmodium falciparum” (J Med Chem, 1994).

pIC50: −log10 of the molar value. Values after ≈ are worked out from the molar mass of the structure shown. Some results are limits rather than exact numbers.

The subject of one series is Jurkat. As to the kind of experiment: Concentration required to reduce growth of human jurkat leukemia cells to 50% of control cultures, determined using a 72 hr continuous exposure. It counts as functional, cell-based. An outline of the steps:
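Human Jurkat leukemia cells given continuous drug exposure for 72 h, then counted on a hemocytometer. IC50 is the concentration that cuts cell growth to 50% of untreated controls. Values are means of at least two independent determinations, with variation typically ±15%.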

In series [1] the test system is Plasmodium falciparum. As to the kind of experiment: Inhibitory concentration against Plasmodium falciparum D6 infected erythrocytes. The series is classed as functional, organism-based.
Series [2] deals with Plasmodium falciparum. As to the kind of experiment: (§1) Inhibitory concentration against Plasmodium falciparum K1 infected erythrocytes. It counts as functional, organism-based. Summed up: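 Chloroquine- and pyrimethamine-resistant K1 strain in infected erythrocyte suspensions (0.5% initial parasitemia), exposed to drug for 24 h at 37 °C. Read-out: [3H]hypoxanthine incorporation into parasites. IC50 in μM is the concentration that reduces incorporation to 50% of untreated controls.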

The subject of series [3] is Plasmodium falciparum. Put plainly: Inhibitory concentration against Plasmodium falciparum W2 infected erythrocytes. It counts as functional, organism-based.
Series [4] has as its system Plasmodium falciparum. Put plainly: Inhibitory concentration IC50 against Plasmodium falciparum K1 by [3H]hypoxanthine uptake over 24 hr. It counts as functional, organism-based. An outline of the steps:
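K1 strain of P. falciparum (chloroquine- and pyrimethamine-resistant) in infected erythrocyte suspensions at 0.5% initial parasitemia, exposed to drug for 24 h at 37 °C. Read-out is [3H]hypoxanthine incorporation into parasites. IC50 is the concentration giving 50% inhibition relative to untreated controls.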

Series [5] deals with T1, DNA topoisomerase 2 (Plasmodium falciparum K1) (UniProt P41001).
T1 sequence (whole entry): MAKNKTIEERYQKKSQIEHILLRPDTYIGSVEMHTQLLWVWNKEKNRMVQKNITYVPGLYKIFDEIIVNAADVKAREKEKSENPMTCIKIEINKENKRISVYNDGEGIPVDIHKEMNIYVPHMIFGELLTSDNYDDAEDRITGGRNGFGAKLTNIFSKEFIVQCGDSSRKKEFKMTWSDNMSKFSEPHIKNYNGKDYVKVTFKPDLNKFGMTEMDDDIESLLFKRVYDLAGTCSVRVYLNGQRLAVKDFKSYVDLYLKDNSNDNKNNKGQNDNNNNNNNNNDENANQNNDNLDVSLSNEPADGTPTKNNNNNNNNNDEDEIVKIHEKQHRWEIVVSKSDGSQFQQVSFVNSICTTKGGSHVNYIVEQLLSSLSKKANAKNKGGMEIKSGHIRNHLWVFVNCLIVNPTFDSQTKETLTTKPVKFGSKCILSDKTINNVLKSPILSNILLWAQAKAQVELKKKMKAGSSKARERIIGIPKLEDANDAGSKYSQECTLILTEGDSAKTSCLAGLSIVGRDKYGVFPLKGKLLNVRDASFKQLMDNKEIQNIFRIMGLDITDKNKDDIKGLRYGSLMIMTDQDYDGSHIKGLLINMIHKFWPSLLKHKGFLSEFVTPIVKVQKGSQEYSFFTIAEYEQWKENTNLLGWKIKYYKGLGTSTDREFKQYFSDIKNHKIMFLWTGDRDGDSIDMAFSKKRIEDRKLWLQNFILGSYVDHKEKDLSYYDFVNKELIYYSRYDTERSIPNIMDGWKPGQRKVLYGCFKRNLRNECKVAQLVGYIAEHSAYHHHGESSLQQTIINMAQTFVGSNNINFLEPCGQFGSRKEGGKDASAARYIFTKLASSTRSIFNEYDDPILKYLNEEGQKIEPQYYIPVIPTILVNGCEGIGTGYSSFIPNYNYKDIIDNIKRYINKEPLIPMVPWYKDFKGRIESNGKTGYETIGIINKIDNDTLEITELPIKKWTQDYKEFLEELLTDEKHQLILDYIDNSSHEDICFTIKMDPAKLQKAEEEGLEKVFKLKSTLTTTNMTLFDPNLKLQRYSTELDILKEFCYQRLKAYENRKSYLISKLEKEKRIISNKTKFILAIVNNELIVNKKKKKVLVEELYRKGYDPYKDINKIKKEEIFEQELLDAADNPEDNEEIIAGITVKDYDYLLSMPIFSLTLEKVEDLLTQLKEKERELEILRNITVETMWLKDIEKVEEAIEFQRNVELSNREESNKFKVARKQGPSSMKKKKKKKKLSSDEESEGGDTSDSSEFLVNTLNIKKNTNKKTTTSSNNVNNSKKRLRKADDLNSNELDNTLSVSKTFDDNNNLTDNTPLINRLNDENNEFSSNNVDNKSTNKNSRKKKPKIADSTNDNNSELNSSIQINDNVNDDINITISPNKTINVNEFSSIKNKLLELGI
Put plainly: Minimum inhibitory concentration required to completely inhibit topoisomerase II activity from Plasmodium falciparum was determined using P4 DNA […] assay.

Series [6] in a line: In vitro therapeutic index value is the ratio between IC50 values of [J] and [P]. The note with it: human, Jurkat cells; read-out: TI. It counts as cell-based.
Series [7] has as its target DNA topoisomerase II (Homo sapiens) (UniProt P11388+Q02880). Put plainly: Minimum inhibitory concentration required to completely inhibit topoisomerase II activity from jurkat human leukemia cells was determined using P4 DNA unknotting assay. An outline of the steps:
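Enzyme is a partially purified topoisomerase II extract from midlog Jurkat cells, made by sonication in Tris pH 8/KCl/MgCl2/EGTA buffer with protease inhibitors, then PEG/KCl precipitation. Extract is diluted to a set P4 DNA unknotting activity. Proteinase K method scores unknotting and linearization of phage P4 DNA on 0.7% agarose gels stained with ethidium bromide. MIC is the concentration giving complete inhibition.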

Series [8] deals with Plasmodium falciparum. As to the kind of experiment: Minimum inhibitory concentration (IC90) against Plasmodium falciparum K1 infected erythrocytes.
Series [9] deals with Plasmodium falciparum. The description is as §1. It counts as functional.
In series [10] the test system is Plasmodium falciparum. Put plainly: Minimum inhibitory concentration (IC90) against Plasmodium falciparum K1 infected erythrocytes. This is another data set of the same source.

For orientation: pIC50 means the IC50 on a negative log10 scale, so that one unit is a factor of ten. Regarding `CN(C)Cc1ccc(Nc2c3ccc(N)cc3nc3cc(N)ccc23)cc1`, the pIC50 with Jurkat was less than 4.70; in the series on Plasmodium falciparum [1], 6.95; with Plasmodium falciparum [2], 7.40; in the series with Plasmodium falciparum [3], 6.56; in the series on Plasmodium falciparum [4], 7.40. Further, the MIC was determined as 50 µM (≈ 17.9 µg/mL) in series [5] and 20 µM (≈ 7.15 µg/mL) in [7]. For the same compound, the selectivity ratio in series [6] was greater than 500.

With `Nc1ccc(Nc2c3ccc(N)cc3nc3cc(N)ccc23)cc1`, the pIC50 in the series on Jurkat is 4.82; in the series on Plasmodium falciparum [1] it was 7.48; with Plasmodium falciparum [2], 7.60; in the series on Plasmodium falciparum [3], 7.43; in the series with Plasmodium falciparum [4], 7.60. Further, the MIC is 10 µM (≈ 3.15 µg/mL) in series [5] and 20 µM (≈ 6.31 µg/mL) in [7]. In addition, the selectivity ratio in [6] came to 600.

The IC90 is the point of the concentration-response curve where the effect stands at 90%. Lower therefore signals greater potency. With `C=C[C@H]1CN2CC[C@H]1C[C@H]2[C@H](O)c1ccnc2ccc(OC)cc12` [QUININE], the pIC50 in the series on Plasmodium falciparum [1] was 7.32; in the series on Plasmodium falciparum [3], 7.00. In the series on Plasmodium falciparum [8], this compound displayed an IC90 of 0.3 µM.

As a reminder, the IC50 is the concentration at which inhibition is half-maximal. A lower IC50 goes with inhibition by little substance. Regarding `COc1ccc2nc3cc(Cl)ccc3c(Nc3cc(CN4CCCC4)c(O)c(CN4CCCC4)c3)c2n1` [PYRONARIDINE], the pIC50 is 5.40 with Jurkat, 9.00 in the series with Plasmodium falciparum [1], 9.10 in the series on Plasmodium falciparum [3] and 8.57 in the series with Plasmodium falciparum [4]. Further, the midpoint of inhibition in the series with Plasmodium falciparum [9], the IC50, lay at 0.027 µM. For the same compound, the selectivity ratio in series [6] stood at 1480.

For `Nc1ccc2c(=Nc3ccc(S(N)(=O)=O)cc3)c3ccc(N)cc3[nH]c2c1`, the results for the pIC50 with Jurkat and in the series on Plasmodium falciparum [4] were 4.70 and 7.70, respectively. The MIC in series [5] came out at 6 µM (≈ 2.28 µg/mL); in series [7], 20 µM (≈ 7.59 µg/mL). For the same compound, the selectivity ratio in series [6] turned out to be 1000.

Regarding `C[C@@H]1CC[C@H]2[C@@H](C)C(=O)O[C@@H]3O[C@@]4(C)CC[C@@H]1[C@]32OO4` [ARTEMISININ], the pIC50 is 7.89 in the series with Plasmodium falciparum [1] and 7.92 in the series on Plasmodium falciparum [3].

`CNS(=O)(=O)c1ccc(Nc2c3ccc(N)cc3nc3cc(N)ccc23)cc1`: the pIC50 with Jurkat was 5.70; in the series with Plasmodium falciparum [4] it was 7.85. For the same compound, the MIC in series [5] amounted to 25 µM (≈ 9.84 µg/mL); in [7], 20 µM (≈ 7.87 µg/mL). Further, the selectivity ratio in series [6] is 143.

Consider `CN(C)c1ccc(Nc2c3ccc(N)cc3nc3cc(N)ccc23)cc1`, for which the pIC50 with Jurkat was 5.22; in the series on Plasmodium falciparum [1], 7.20; in the series on Plasmodium falciparum [2], 7.47; with Plasmodium falciparum [3], 6.93; with Plasmodium falciparum [4] it was 7.47. Besides, the MIC was 12.5 µM (≈ 4.29 µg/mL) in series [5] and 20 µM (≈ 6.87 µg/mL) in series [7]. Further, in series [6], the selectivity ratio came out at 176.

`CCN(CC)CCCC(C)Nc1ccnc2cc(Cl)ccc12` (stereo not drawn) [CHLOROQUINE]: it took 0.25 µM to reach half-maximal inhibition in the series with Plasmodium falciparum [9] (IC50).

`NC(=O)c1ccc(Nc2c3ccc(N)cc3nc3cc(N)ccc23)cc1`: the results for the pIC50 in the series with Jurkat and in the series with Plasmodium falciparum [4] were less than 4.70 and 7.15, respectively. Also, the results for the MIC in series [5] and in series [7] were 6 µM (≈ 2.06 µg/mL) and 20 µM (≈ 6.87 µg/mL), respectively. In addition, in series [6], the selectivity ratio is greater than 285.

Compound `OC(c1cc(C(F)(F)F)nc2c(C(F)(F)F)cccc12)C1CCCCN1` (stereo not drawn) [MEFLOQUINE] showed a pIC50 in the series on Plasmodium falciparum [1] of 7.77. Besides, the IC90 in the series on Plasmodium falciparum [10] came to 0.07 µM.
